Source: ChEMBL document CHEMBL4118142, “Novel amidrazone derivatives: Design, synthesis and activity evaluation” (Bioorg Med Chem, 2018)
pIC50: −log10 of the molar value. Calls of active or inactive are those of the source. The rule behind the calls is not given here.

Key:
[1] = target: T1, Acid-sensing ion channel 1 (Rattus norvegicus) (UniProt P55926); assay: (§1) Inhibition of ASIC1a in rat articular chondrocytes assessed as decrease in acid-induced intracellular calcium level at 25 uM pretreated with compound followed by acid medium stimulation in presence of voltage gated calcium channel inhibitor nimodipine after 24 hrs by Fluo-3AM dye based laser scanning confocal microscopy relative to control; assay type: cell-based
T1 sequence (whole entry): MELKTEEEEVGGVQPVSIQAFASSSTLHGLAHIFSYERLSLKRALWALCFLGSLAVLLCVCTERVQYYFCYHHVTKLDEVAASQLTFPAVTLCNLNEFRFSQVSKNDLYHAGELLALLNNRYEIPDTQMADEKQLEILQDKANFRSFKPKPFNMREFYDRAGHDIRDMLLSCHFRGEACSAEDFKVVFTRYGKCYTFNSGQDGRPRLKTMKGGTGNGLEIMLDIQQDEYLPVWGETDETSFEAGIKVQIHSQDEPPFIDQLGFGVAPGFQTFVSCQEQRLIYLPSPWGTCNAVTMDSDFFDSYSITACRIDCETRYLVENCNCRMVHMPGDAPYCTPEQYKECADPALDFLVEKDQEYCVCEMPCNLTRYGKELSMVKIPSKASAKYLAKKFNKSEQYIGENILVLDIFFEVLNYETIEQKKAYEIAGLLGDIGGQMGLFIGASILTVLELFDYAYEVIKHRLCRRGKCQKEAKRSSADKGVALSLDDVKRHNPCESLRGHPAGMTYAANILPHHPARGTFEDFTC
Outline: (§2)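 Primary rat articular chondrocytes (1 × 10^5 cells) were grown 24 h, then loaded with 10 μM Fluo-3-AM plus 0.02% Pluronic F-127 for 30 min at 37 °C and washed. Nimodipine (5 μM) was present in the extracellular fluid. Cells were perfused with D-Hank's containing compound, then with Hank's solution at pH 6.0. Confocal fluorescence (ex 488, em 525 nm) was imaged up to 5 min. Result reported as % inhibition of Ca2+ fluorescence intensity.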

[2] = target: T1, Acid-sensing ion channel 1 (Rattus norvegicus); assay: Inhibition of acid-induced ASIC1a protein expression in rat articular chondrocytes at 1.563 to 25 uM pretreated for 24 hrs followed by acid medium stimulation at pH 6 for 3 hrs by Western blot analysis; assay type: cell-based
Outline: (§3)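 Primary rat articular chondrocytes in DMEM/10% FBS at 37 °C, 5% CO2 were pretreated with compound for 24 h, then stimulated with acidic medium (pH 6.0) for 3 h. Cells kept at pH 7.4 served as control. Cells were PBS-washed and lysed, and ASIC1a was measured by Western blot with β-actin as internal control. Mean ± SD of three independent experiments.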

[3] = Cytotoxicity against rat articular chondrocytes assessed as decrease in cell viability at 1.563 to 25 uM after 24 hrs by MTT assay
Outline: (§4)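 Primary rat articular chondrocytes were seeded at 5 × 10^3 cells/well and incubated 24 h in DMEM with 10% FBS. They were then exposed to compound for 24 h. MTT (5 mg/mL stock) was added for 4 h at 37 °C, formazan was dissolved in DMSO, and OD was read at 492 nm against a cell-free blank. Run in triplicate, three independent experiments, means ± SE.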

[4] = Cytotoxicity against rat articular chondrocytes assessed as decrease in cell viability at 3.125 to 25 uM after 24 hrs by MTT assay; outline: as §4
[5] = target: T1, Acid-sensing ion channel 1 (Rattus norvegicus); assay: as §1, with “50” for “25”; assay type: cell-based; outline: as §2
[6] = target: T1, Acid-sensing ion channel 1 (Rattus norvegicus); assay: Inhibition of acid-induced ASIC1a protein expression in rat articular chondrocytes at 3.125 to 50 uM pretreated for 24 hrs followed by acid medium stimulation at pH 6 for 3 hrs by Western blot analysis; assay type: cell-based; outline: as §3
[7] = Cytotoxicity against rat articular chondrocytes assessed as decrease in cell viability at 50 uM after 24 hrs by MTT assay; outline: as §4
[8] = target: T2, Acid-sensing ion channel 1 (Rattus norvegicus, UniProt P55926); assay: Inhibition of ASIC1 in Sprague-Dawley rat articular chondrocytes assessed as decrease in acid-induced intracellular calcium level by Fluo-3AM dye based laser scanning confocal microscopy; assay type: cell-based
T2 sequence (P55926 whole entry): T1 sequence (whole entry)
Outline: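 Primary rat articular chondrocytes were seeded at 1 × 10^5 cells and used after 24 h. Cells were loaded with 10 µM Fluo-3-AM plus 0.02% Pluronic F-127 for 30 min at 37 °C, washed, and kept with 5 µM nimodipine in the extracellular fluid. They were perfused with D-Hank's, then compound, then pH 6.0 Hank's. Confocal readout at ex 488/em 525 nm over 5 min gave the fluorescence-intensity inhibition rate.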

[9] = target: T2, Acid-sensing ion channel 1; assay: Inhibition of ASIC1a in rat dorsal root ganglion neurons assessed as reduction in peak current preincubated for 120 secs followed by acid medium stimulation at pH 5.5 for 3 secs by automated patch clamp electrophysiology assay

| Compound | inhibition [1] [%] | inhibition of ASIC1a protein expression (active/not active) [2] | inhibition [6] | Activity [3] | also measured |
| --- | --- | --- | --- | --- | --- |
| N=C(NN)c1ccc2cc(/C=C/c3cccc(Cl)c3)ccc2c1 | 59.5 | Active |  | Non-Toxic |  |
| N=C(NN)c1ccc2cc(/C=C/c3ccc(Cl)cc3)ccc2c1 |  |  | Active |  | Activity [4]: Non-Toxic; inhibition [5]: 20.8% |
| N=C(NN)c1ccc2cc(/C=C/c3ccccc3)ccc2c1 | 33.4 | Active |  | Non-Toxic |  |
| N=C(N)NC(=O)c1nc(Cl)c(N)nc1N [AMILORIDE] |  |  |  |  | pIC50 [8]: 4.52 |
| CC(C)C1c2cc(C3CC3c3ccc4cc(C(=N)N)ccc4c3)ccc2CCN1C (centres undefined) |  |  |  |  | pIC50 [9]: 5.70 |
| N=C(NN)c1ccc2cc(/C=C/c3ccccc3F)ccc2c1 | 52.1 | Active |  | Non-Toxic |  |
| N=C(NN)c1ccc2cc(/C=C/c3ccc(F)cc3)ccc2c1 |  | inactive |  | Non-Toxic |  |
| COc1ccc(/C=C/c2ccc3cc(C(=N)NN)ccc3c2)cc1 | 68.9 |  | Active |  | Activity [4]: Non-Toxic |

Further lines, with some results ahead:

| inhibition [1] [%] | inhibition of ASIC1a protein expression (active/not active) [2] | inhibition [6] | Compound | Activity [3] | also measured |
| --- | --- | --- | --- | --- | --- |
|  |  | Active | Cc1ccc(/C=C/c2ccc3cc(C(=N)NN)ccc3c2)cc1 |  | inhibition [5]: 63.2%; Activity [7]: Toxic |
|  | Active |  | N=C(NN)c1ccc2cc(/C=C/c3cccc(F)c3)ccc2c1 | Non-Toxic |  |
